According to paper PMC10449099 (The Journal of Pharmacology and Experimental Therapeutics, 2023):
Values belong to the compound of their own block, whether it stands above or below them.

Legend:
[1] = tested on: hSUR2B mutations (A478V, R1154Q, indel1055); experiment: DiBAC4; format: cell-based, human; settings: for reversal of mutation-caused hyperpolarization by inhibitor: basal activity without KCO, hSUR2B A478V, R1154Q, indel1055
In short: (§1)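 Stable landing-pad HEK293 lines expressing hKir6.1/hSUR2B mutants were induced with doxycycline (4 μg/ml) and grown 1 day on poly-L-lysine. Cells were washed in low-K buffer (1 mM KCl, HEPES, pH 7.4), then incubated ≥30 min with 3 μM DiBAC4(3) plus blocker (glibenclamide, repaglinide or PNU37883A), without opener. Cells were segmented by red fluorescence, background-subtracted and mean-intensity averaged over duplicate images.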

hKir6.1[A46V] = hKir6.1[A46V] (Homo sapiens, UniProt O60706+Q15842, A46V); experiment: DiBAC4; format: cell-based; settings: basal activity without KCO
hKir6.1[A46V], sequence (Q15842 whole entry A46V): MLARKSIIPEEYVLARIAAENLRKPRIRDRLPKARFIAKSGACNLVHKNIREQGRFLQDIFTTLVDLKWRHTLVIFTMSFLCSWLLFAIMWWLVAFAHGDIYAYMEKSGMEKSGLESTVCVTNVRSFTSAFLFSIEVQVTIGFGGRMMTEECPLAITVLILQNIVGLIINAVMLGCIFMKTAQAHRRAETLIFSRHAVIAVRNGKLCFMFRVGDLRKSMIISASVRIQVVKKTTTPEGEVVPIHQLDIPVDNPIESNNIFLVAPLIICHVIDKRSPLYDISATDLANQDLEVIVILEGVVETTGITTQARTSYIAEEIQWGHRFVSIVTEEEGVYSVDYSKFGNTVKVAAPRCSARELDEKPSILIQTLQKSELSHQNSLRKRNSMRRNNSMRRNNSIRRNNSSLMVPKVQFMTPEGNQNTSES
hKir6.1[A46V], sequence (O60706 1-1549 isoform O60706-2, stated change not applied): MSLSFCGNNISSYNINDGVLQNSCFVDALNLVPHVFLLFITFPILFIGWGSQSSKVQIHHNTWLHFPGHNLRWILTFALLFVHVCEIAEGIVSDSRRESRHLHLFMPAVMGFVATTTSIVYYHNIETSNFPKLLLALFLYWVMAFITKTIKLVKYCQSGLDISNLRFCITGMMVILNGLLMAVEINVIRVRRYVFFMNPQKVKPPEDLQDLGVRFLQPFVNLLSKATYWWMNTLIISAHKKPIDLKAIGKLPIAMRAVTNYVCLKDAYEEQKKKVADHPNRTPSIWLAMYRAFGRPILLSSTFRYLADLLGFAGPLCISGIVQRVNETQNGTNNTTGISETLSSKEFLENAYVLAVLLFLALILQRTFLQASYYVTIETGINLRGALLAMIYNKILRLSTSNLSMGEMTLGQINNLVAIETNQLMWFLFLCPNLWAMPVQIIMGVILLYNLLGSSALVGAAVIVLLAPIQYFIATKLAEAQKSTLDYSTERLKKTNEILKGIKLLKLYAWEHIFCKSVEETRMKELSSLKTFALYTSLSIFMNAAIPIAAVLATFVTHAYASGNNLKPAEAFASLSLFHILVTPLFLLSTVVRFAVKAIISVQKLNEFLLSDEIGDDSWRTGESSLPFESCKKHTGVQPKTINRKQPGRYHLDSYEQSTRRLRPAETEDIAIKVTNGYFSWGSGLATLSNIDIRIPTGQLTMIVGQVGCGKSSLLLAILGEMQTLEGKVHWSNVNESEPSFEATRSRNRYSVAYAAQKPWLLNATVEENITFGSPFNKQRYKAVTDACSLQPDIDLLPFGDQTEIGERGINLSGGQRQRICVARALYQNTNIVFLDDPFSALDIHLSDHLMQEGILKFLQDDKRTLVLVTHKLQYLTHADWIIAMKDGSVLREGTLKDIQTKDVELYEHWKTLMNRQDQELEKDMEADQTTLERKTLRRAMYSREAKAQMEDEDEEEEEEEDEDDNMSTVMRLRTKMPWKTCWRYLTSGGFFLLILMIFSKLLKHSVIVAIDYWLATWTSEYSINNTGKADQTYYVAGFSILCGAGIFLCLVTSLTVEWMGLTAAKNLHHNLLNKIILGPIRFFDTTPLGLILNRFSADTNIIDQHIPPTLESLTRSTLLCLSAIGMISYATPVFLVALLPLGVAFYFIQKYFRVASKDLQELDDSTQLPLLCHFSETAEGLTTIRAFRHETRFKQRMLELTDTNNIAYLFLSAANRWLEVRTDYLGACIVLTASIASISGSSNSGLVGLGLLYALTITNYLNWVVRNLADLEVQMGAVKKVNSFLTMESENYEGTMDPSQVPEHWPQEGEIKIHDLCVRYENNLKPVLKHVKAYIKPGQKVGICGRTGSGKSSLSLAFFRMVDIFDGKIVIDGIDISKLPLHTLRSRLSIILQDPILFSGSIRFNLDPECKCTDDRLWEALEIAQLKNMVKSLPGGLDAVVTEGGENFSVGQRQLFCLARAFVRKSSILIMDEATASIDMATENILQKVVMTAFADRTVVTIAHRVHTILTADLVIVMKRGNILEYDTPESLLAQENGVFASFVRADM
In short: as §1

Kir6.1[D338E] = Kir6.1[D338E] (Homo sapiens, UniProt O60706+Q15842, D338E); experiment: DiBAC4; format: cell-based; settings: basal activity without KCO; printed hKir6.1[G338E]
Kir6.1[D338E], sequence (Q15842 whole entry D338E): as the sequence (Q15842 whole entry A46V) above, with V46A, D338E counted along it
Kir6.1[D338E], sequence (O60706 1-1549 isoform O60706-2, stated change not applied): as the sequence (O60706 1-1549 isoform O60706-2, stated change not applied) above

[2] = tested on: hKir6.1 mutations, particularly V65M, C176S and E189K; experiment: DiBAC4; format: cell-based, human; settings: for sensitivity of mutation-caused hyperpolarization to reversal by inhibitor: basal activity without KCO, hKir6.1 mutations, particularly V65M, C176S, E189K
In short: as §1

cardiac function = settings: ref Humphrey et al., 1996; cited from earlier work
hKir6.1/hSUR2B[R1154Q] = hKir6.1/hSUR2B[R1154Q] (Homo sapiens, UniProt O60706+Q15842, R1154Q); experiment: Thallium flux assay, SUR2B[R1154Q] stable cells; format: cell-based; settings: KCOs at presumably maximal concentrations
hKir6.1/hSUR2B[R1154Q], sequence (Q15842 whole entry): as the sequence (Q15842 whole entry A46V) above, with V46A counted along it
hKir6.1/hSUR2B[R1154Q], sequence (O60706 1-1549 isoform O60706-2 R1154Q): as the sequence (O60706 1-1549 isoform O60706-2, stated change not applied) above, with R1154Q counted along it
In short: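 Doxycycline-induced stable HEK293 cells on poly-L-lysine were loaded 1 h with Fluozin-2 in HBSS. […] Ex 485/em 528 nm was read every 2 s for 2 min, with Tl+ added at 20 s. Blank-subtracted, pre-Tl-normalized traces were fit single-exponentially, giving initial rate at t=0; n = 3–4.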

hKir6.1[V65M]/hSUR2B = hKir6.1[V65M]/hSUR2B (Homo sapiens, UniProt O60706+Q15842, V65M); experiment: Thallium flux assay, Kir6.1[V65M] stable cells; format: cell-based; settings: for activation of Tl influx by KCO: KCOs at presumably maximal concentrations, compared with WT
hKir6.1[V65M]/hSUR2B, sequence (Q15842 whole entry V65M): as the sequence (Q15842 whole entry A46V) above, with V46A, V65M counted along it
hKir6.1[V65M]/hSUR2B, sequence (O60706 1-1549 isoform O60706-2, stated change not applied): as the sequence (O60706 1-1549 isoform O60706-2, stated change not applied) above

WT hKir6.1/hSUR2B [3] = biological target: T1, WT hKir6.1/hSUR2B (Homo sapiens, UniProt O60706+Q15842); format: cell-based; settings: for activation of Tl influx by KCO: KCOs at presumably maximal concentrations
T1 sequence (Q15842 whole entry): as the sequence (Q15842 whole entry A46V) above, with V46A counted along it
T1 sequence (O60706 1-1549 isoform O60706-2): as the sequence (O60706 1-1549 isoform O60706-2, stated change not applied) above

WT hKir6.1/hSUR2B [4] = biological target: T1, WT hKir6.1/hSUR2B; experiment: DiBAC4; format: cell-based; settings: WT cells
In short: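 WT hKir6.1/hSUR2B and untransfected landing-pad HEK293 cells were loaded ≥30 min with 3 μM DiBAC4(3) in 1 mM K+ buffer. […] Background-subtracted mean cell fluorescence was normalized to untreated cells, n = 4–6. K conductance was estimated with a simplified Goldman-Hodgkin-Katz equation.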

hKir6.1[E189K]/hSUR2B = hKir6.1[E189K]/hSUR2B (Homo sapiens, UniProt O60706+Q15842, E189K); experiment: Thallium flux assay, Kir6.1[E189K] stable cells; format: cell-based
hKir6.1[E189K]/hSUR2B, sequence (Q15842 whole entry E189K): as the sequence (Q15842 whole entry A46V) above, with V46A, E189K counted along it
hKir6.1[E189K]/hSUR2B, sequence (O60706 1-1549 isoform O60706-2, stated change not applied): as the sequence (O60706 1-1549 isoform O60706-2, stated change not applied) above

hKir6.1[D338E]/hSUR2B = hKir6.1[D338E]/hSUR2B (Homo sapiens, UniProt O60706+Q15842, D338E); experiment: Thallium flux assay, Kir6.1[D338E] stable cells; format: cell-based
hKir6.1[D338E]/hSUR2B, sequence (Q15842 whole entry D338E): as the sequence (Q15842 whole entry A46V) above, with V46A, D338E counted along it
hKir6.1[D338E]/hSUR2B, sequence (O60706 1-1549 isoform O60706-2, stated change not applied): as the sequence (O60706 1-1549 isoform O60706-2, stated change not applied) above

[5] = tested on: hKir6.1/hSUR2B with hSUR2B mutations (A478V, indel1055, R1154Q, R1154W); experiment: Thallium flux assay, all cell lines with hSUR2B mutations; format: cell-based, human; settings: all hSUR2B mutant cell lines
In short: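 Doxycycline-induced stable hKir6.1/hSUR2B-mutant HEK293 cells on poly-L-lysine were loaded 1 h with Fluozin-2 in HBSS. […] Ex 485/em 528 nm was read every 2 s for 2 min, with Tl+ added at 20 s. Blank-subtracted traces normalized to pre-Tl fluorescence were fit with a single exponential; initial rate was the derivative at t=0.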

hKir6.1[C176S]/hSUR2B = hKir6.1[C176S]/hSUR2B (Homo sapiens, UniProt O60706+Q15842, C176S); experiment: Thallium flux assay, Kir6.1[C176S] stable cells; format: cell-based
hKir6.1[C176S]/hSUR2B, sequence (Q15842 whole entry C176S): as the sequence (Q15842 whole entry A46V) above, with V46A, C176S counted along it
hKir6.1[C176S]/hSUR2B, sequence (O60706 1-1549 isoform O60706-2, stated change not applied): as the sequence (O60706 1-1549 isoform O60706-2, stated change not applied) above

hKir6.1[A46V]/hSUR2B = hKir6.1[A46V]/hSUR2B (Homo sapiens, UniProt O60706+Q15842, A46V); experiment: Thallium flux assay, Kir6.1[A46V] stable cells; format: cell-based
hKir6.1[A46V]/hSUR2B, sequence (Q15842 whole entry A46V): as the sequence (Q15842 whole entry A46V) above
hKir6.1[A46V]/hSUR2B, sequence (O60706 1-1549 isoform O60706-2, stated change not applied): as the sequence (O60706 1-1549 isoform O60706-2, stated change not applied) above

hSUR2B[R1154W] = hSUR2B[R1154W] (Homo sapiens, UniProt O60706+Q15842, R1154W); experiment: DiBAC4; format: cell-based; settings: basal activity without KCO
hSUR2B[R1154W], sequence (Q15842 whole entry): as the sequence (Q15842 whole entry A46V) above, with V46A counted along it
hSUR2B[R1154W], sequence (O60706 1-1549 isoform O60706-2 R1154W): as the sequence (O60706 1-1549 isoform O60706-2, stated change not applied) above, with R1154W counted along it
In short: as §1

[6] = biological target: Kir6.1/SUR2B[R1154Q] mutant channels (Homo sapiens, UniProt O60706+Q15842, R1154Q); experiment: Whole-cell patch-clamp, stably transfected R1154Q mutant channels; format: cell-based
Kir6.1/SUR2B[R1154Q] mutant channels, sequence (Q15842 whole entry): as the sequence (Q15842 whole entry A46V) above, with V46A counted along it
Kir6.1/SUR2B[R1154Q] mutant channels, sequence (O60706 1-1549 isoform O60706-2 R1154Q): as the sequence (O60706 1-1549 isoform O60706-2, stated change not applied) above, with R1154Q counted along it

SUR2[A478V] mice = settings: ref McClenaghan et al., 2020b; cited from earlier work
gastric motility = settings: ref York et al., 2020; cited from earlier work
WT Kir6.1/SUR2B channels = WT Kir6.1/SUR2B channels (Homo sapiens, UniProt O60706+Q15842); experiment: Whole-cell patch-clamp, stably transfected WT channels; format: cell-based; settings: Vm -60 mV
WT Kir6.1/SUR2B channels, sequence (Q15842 whole entry): as the sequence (Q15842 whole entry A46V) above, with V46A counted along it
WT Kir6.1/SUR2B channels, sequence (O60706 1-1549 isoform O60706-2): as the sequence (O60706 1-1549 isoform O60706-2, stated change not applied) above

[7] = most SUR2B CS mutations, basal activity

SMILES: C1CCC(N=C(NC23CC4CC(CC(C4)C2)C3)N2CCOCC2)CC1.Cl [PNU37883A]
reversal of mutation-caused hyperpolarization by inhibitor [1]: readily reversed
reversal of mutation-caused hyperpolarization by inhibitor (hKir6.1[A46V]): readily reversed
sensitivity of mutation-caused hyperpolarization to reversal by inhibitor (Kir6.1[D338E]): uniquely insensitive
inhibition of basal Kir6.1 mutation activities, comparison ([2]; at saturating doses): more effective than glibenclamide or repaglinide
sensitivity of mutation-caused hyperpolarization to reversal by inhibitor [2]: very poorly sensitive
effects on cardiac function (cardiac function): Fatal effects

SMILES: CC1=NS(=O)(=O)c2cc(Cl)ccc2N1 [diazoxide]
activation of Tl influx by KCO (hKir6.1/hSUR2B[R1154Q]): not activated
activation of Tl influx by KCO (hKir6.1[V65M]/hSUR2B; hKir6.1[V65M]): measurable activation
concentrations generating clear KATP-dependent hyperpolarization signals (WT hKir6.1/hSUR2B [4]; 1 mM [K+]o): above 1 μM
effect on membrane potential (DiBAC4(3) fluorescence) (WT hKir6.1/hSUR2B [4]; 1 mM [K+]o): dose-dependently hyperpolarized
activation of Tl influx by KCO (WT hKir6.1/hSUR2B [3]; WT): no effect

SMILES: COc1ccc(Cl)cc1C(=O)NCCc1ccc(S(=O)(=O)NC(=O)NC2CCCCC2)cc1 [glibenclamide]
Hill coefficient, glibenclamide inhibition (hKir6.1[E189K]/hSUR2B; Kir6.1[E189K], 100 μM pinacidil, fit with eq. 4): 1.0 ± 0.2
reversal of mutation-caused hyperpolarization by inhibitor [1]: readily reversed
glibenclamide concentration that effectively blocked basal activity [1, 7]: 100 to 300 nM
glibenclamide concentration that markedly inhibited ([1]; most SUR2 CS mutations): < 100 nM
Hill coefficient, glibenclamide inhibition (hKir6.1[A46V]/hSUR2B; 100 μM pinacidil, fit with eq. 4): 1.9 ± 0.3
reversal of mutation-caused hyperpolarization by inhibitor (hKir6.1[A46V]): readily reversed
sensitivity of mutation-caused hyperpolarization to reversal by inhibitor (hSUR2B[R1154W]): uniquely insensitive
glibenclamide sensitivity (IPin+Glib/IPin) compared with WT ([6]; pinacidil-activated current): markedly reduced
Hill coefficient, glibenclamide inhibition (hKir6.1[D338E]/hSUR2B; Kir6.1[D338E], 100 μM pinacidil, fit with eq. 4): 1.5 ± 0.4
sensitivity of mutation-caused hyperpolarization to reversal by inhibitor [2]: very poorly sensitive
Hill coefficient, glibenclamide inhibition (hKir6.1[V65M]/hSUR2B; Kir6.1[V65M], 100 μM pinacidil, fit with eq. 4): 1.8 ± 0.8
Hill coefficient, glibenclamide inhibition (hKir6.1[C176S]/hSUR2B; Kir6.1[C176S], 100 μM pinacidil, fit with eq. 4): 1.1 ± 0.5
effect on CS-associated cardiovascular abnormalities (SUR2[A478V] mice): reversed CS-associated cardiovascular abnormalities
Hill coefficient, glibenclamide inhibition (WT hKir6.1/hSUR2B [3]; WT, 100 μM pinacidil, fit with eq. 4): 2.9 ± 6.0
effect on gastric motility (gastric motility): restored gastric motility

SMILES: O=C(NCCO[N+](=O)[O-])c1cccnc1 [nicorandil]
activation of Tl influx by KCO (hKir6.1/hSUR2B[R1154Q]): not activated
activation of Tl influx by KCO (hKir6.1[V65M]/hSUR2B; hKir6.1[V65M]): measurable activation
activation of Tl influx by KCO (WT hKir6.1/hSUR2B [3]; WT): only activated by pinacidil and cromakalim

SMILES: CCOc1cc(CC(=O)N[C@@H](CC(C)C)c2ccccc2N2CCCCC2)ccc1C(=O)O [repaglinide]
reversal of mutation-caused hyperpolarization by inhibitor [1]: readily reversed
block of basal activity compared with glibenclamide [1, 7]: more effectively
reversal of mutation-caused hyperpolarization by inhibitor (hKir6.1[A46V]): readily reversed
sensitivity of mutation-caused hyperpolarization to reversal by inhibitor [2]: very poorly sensitive

Further lines, with some results ahead:

activation of Tl influx by KCO (hKir6.1/hSUR2B[R1154Q]): not activated
activation of Tl influx by KCO (hKir6.1[V65M]/hSUR2B; hKir6.1[V65M]): enhanced activation
activation of Tl influx by KCO (WT hKir6.1/hSUR2B [3]; WT): activated
SMILES: CC1(C)Oc2ccc(C#N)cc2C(N2CCCC2=O)C1O (centres unmarked) [cromakalim]

Tl-influx rate with forskolin (hKir6.1[E189K]/hSUR2B; hKir6.1[E189K], 10 μM forskolin): increased
Tl-influx rate with forskolin (hKir6.1[D338E]/hSUR2B; hKir6.1[D338E], 10 μM forskolin): increased
Tl-influx rate with forskolin (hKir6.1[V65M]/hSUR2B; hKir6.1[V65M], 10 μM forskolin): increased
effect of forskolin on membrane potential (DiBAC4(3)) (WT hKir6.1/hSUR2B [4]; 10 μM forskolin): significant hyperpolarization
Tl-influx rate with forskolin (hKir6.1[C176S]/hSUR2B; hKir6.1[C176S], 10 μM forskolin): increased
Tl influx signal with forskolin (WT hKir6.1/hSUR2B [3]; WT, 10 μM forskolin): failed to generate measurable
SMILES: C=C[C@@]1(C)CC(=O)[C@]2(O)[C@@]3(C)[C@@H](O)CCC(C)(C)[C@@H]3[C@H](O)[C@H](OC(C)=O)[C@@]2(C)O1 [forskolin]
response of Tl-influx rate to forskolin ([5]; 10 μM forskolin): essentially insensitive

Hill coefficient, pinacidil activation (hKir6.1[E189K]/hSUR2B; Kir6.1[E189K], fit with eq. 3): 1.3 ± 0.4
increase of whole-cell current by pinacidil (IPin/IBasal) (WT Kir6.1/SUR2B channels): ~150 fold
Hill coefficient, pinacidil activation (hKir6.1[A46V]/hSUR2B; fit with eq. 3): 1.9 ± 0.2
activation of Tl influx by KCO (hKir6.1/hSUR2B[R1154Q]): not activated
increase of whole-cell current by pinacidil (IPin/IBasal) ([6]; Vm -60 mV): ~10 fold
Hill coefficient, pinacidil activation (hKir6.1[D338E]/hSUR2B; Kir6.1[D338E], fit with eq. 3): 1.7 ± 0.1
channel activity at very high concentration of pinacidil (hKir6.1[V65M]/hSUR2B; Kir6.1[V65M], 300 μM pinacidil): slightly decreased
Hill coefficient, pinacidil activation (hKir6.1[V65M]/hSUR2B; Kir6.1[V65M], fit with eq. 3): 1.2 ± 0.0
activation of Tl influx by KCO (hKir6.1[V65M]/hSUR2B; hKir6.1[V65M]): enhanced activation
DiBAC4(3) signal changes at 10 μM pinacidil (WT hKir6.1/hSUR2B [4]; 10 μM pinacidil): almost saturated
effect on membrane potential (DiBAC4(3) fluorescence) (WT hKir6.1/hSUR2B [4]; 1 mM [K+]o): dose-dependently hyperpolarized
potency of hyperpolarization, comparison (WT hKir6.1/hSUR2B [4]; 1 mM [K+]o): more potent than diazoxide
share of the DiBAC4(3) signal change that occurs at <3 μM pinacidil (WT hKir6.1/hSUR2B [4]; <3 μM pinacidil, activation of <20% of maximal WT conductance): ~80%
maximum channel activity with pinacidil compared with WT (hKir6.1[C176S]/hSUR2B; Kir6.1[C176S], Tl influx dose-response): much higher
Hill coefficient, pinacidil activation (hKir6.1[C176S]/hSUR2B; Kir6.1[C176S], fit with eq. 3): 1.2 ± 0.1
pinacidil concentration at which Tl influx activation reached maximum (WT hKir6.1/hSUR2B [3]; WT channels): 100 µM
activation of Tl influx by KCO (WT hKir6.1/hSUR2B [3]; WT): activated
Hill coefficient, pinacidil activation (WT hKir6.1/hSUR2B [3]; WT, fit with eq. 3): 2.6 ± 1.0
SMILES: CC(N/C(=N\C#N)Nc1ccncc1)C(C)(C)C (centres unmarked) [pinacidil]
response of Tl-influx rate to pinacidil activation ([5]; pinacidil 100 μM): essentially insensitive
